# Active and inactive are the calls of the source. The rule behind the calls is not given here.
# Experiments:
# Assay type in all cases: functional
# Staphylococcus aureus [1] = assay: Antibacterial activity against linezolid-resistant Staphylococcus aureus NRS-271 containing phage type E-MRSA after 18 hrs by two fold serial dilution method; details: NRS-271, 18 h
# How it was run: (§1)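 Strains grown overnight at 37 °C in TSB without antibiotic. Cultures were diluted 1000-fold, grown at 37 °C for 2–3 h to A600 0.6, then diluted 1:400 in fresh TSB. Equal volumes of bacteria and two-fold serial DMSO dilutions (final 0.39–50) were mixed. A600 was read after 18 h. MIC was the lowest concentration inhibiting growth. Run in triplicate, with vancomycin and tetracycline controls.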
# Staphylococcus aureus [2] = assay: Antibacterial activity against oxacillin/tetracycline-resistant Staphylococcus aureus NRS-100 after 18 hrs by two fold serial dilution method; details: NRS-100, 18 h; how it was run: as §1
# Staphylococcus aureus [3] = assay: Antibacterial activity against Staphylococcus aureus Newman after 18 hrs by two fold serial dilution method
# How it was run: (§2)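 Strains were grown overnight at 37 °C in TSB without antibiotic, diluted 1000-fold, and grown 2–3 h to A600 0.6. They were then diluted 1:400 in fresh TSB. Compounds in DMSO were two-fold serially diluted to a final 0.39–50 and mixed with an equal volume of bacteria. A600 was read after 18 h. MIC is the lowest concentration inhibiting growth. Triplicate; vancomycin and tetracycline were positive controls.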
# Staphylococcus aureus [4] = assay: Antibacterial activity against erythromycin-resistant Staphylococcus aureus NRS-70 after 18 hrs by two fold serial dilution method; details: NRS-70, 18 h; how it was run: as §1
# Staphylococcus aureus [5] = assay: Antibacterial activity against aminoglycosides/tetracycline-resistant Staphylococcus aureus NRS-1 after 18 hrs by two fold serial dilution method; details: NRS-1, 18 h; how it was run: as §1
# Staphylococcus aureus [6] = assay: Antibacterial activity against gentamicin-resistant Staphylococcus aureus NRS-108 after 18 hrs by two fold serial dilution method; details: NRS-108, 18 h; how it was run: as §1
# Escherichia coli = assay: Antibacterial activity against Escherichia coli AB1157 at 50 ug/ml after 18 hrs by two fold serial dilution method; how it was run: as §2
MIC (Staphylococcus aureus [3]),SMILES,MIC (Staphylococcus aureus [1]),MIC (Staphylococcus aureus [2]),MIC (Staphylococcus aureus [4]),MIC (Staphylococcus aureus [5]),MIC (Staphylococcus aureus [6]),Activity (Escherichia coli)
26.9 to 35.9 µM,CC(C)c1cc2c(cc1Br)[C@@]1(C)CCC[C@@](C)(C(=O)O)[C@@H]1C/C2=N\OCCNC(=O)c1ccccn1,–,–,–,–,–,inactive
36.7 to 45.8 µM,CC(C)c1cc2c(cc1Br)[C@@]1(C)CCC[C@@](C)(C(=O)O)[C@@H]1C/C2=N\OCCNC(=O)c1ccco1,–,–,–,–,–,inactive
> 101 µM,CC(=O)NCCO/N=C1\C[C@H]2[C@](C)(C(=O)O)CCC[C@]2(C)c2cc(Br)c(C(C)C)cc21,–,–,–,–,–,inactive
> 107 µM,CC(C)c1cc2c(cc1Br)[C@@]1(C)CCC[C@@](C)(C(=O)O)[C@@H]1C/C2=N\OCCCN,–,–,–,–,–,inactive
13.6 to 18.2 µM,CCCCCC(=O)NCCO/N=C1\C[C@H]2[C@](C)(C(=O)O)CCC[C@]2(C)c2cc(Br)c(C(C)C)cc21,–,–,–,–,–,inactive
5.88 to 7.84 µM,CC(C)c1cc2c(cc1Br)[C@@]1(C)CCC[C@@](C)(C(=O)O)[C@@H]1C/C2=N\OCCNC(=O)Cc1ccc(C(F)(F)F)cc1,–,–,–,–,–,inactive
8.54 to 10.7 µM,COc1ccccc1C(=O)NCCO/N=C1\C[C@H]2[C@](C)(C(=O)O)CCC[C@]2(C)c2cc(Br)c(C(C)C)cc21,–,–,–,–,–,inactive
57.8 to 77 µM,CC(C)c1cc2c(cc1Br)[C@@]1(C)CCC[C@@](C)(C(=O)O)[C@@H]1C/C2=N\OCCNC(=O)C1CC1,–,–,–,–,–,inactive
72.8 to 91 µM,CC(C)c1cc2c(cc1Br)[C@@]1(C)CCC[C@@](C)(C(=O)O)[C@@H]1C/C2=N\OCCCNC(=O)C(C)(C)C,–,–,–,–,–,inactive
25.6 to 34.2 µM,COc1ccc(C(=O)NCCO/N=C2\C[C@H]3[C@](C)(C(=O)O)CCC[C@]3(C)c3cc(Br)c(C(C)C)cc32)cc1,–,–,–,–,–,inactive
76.7 to 95.9 µM,CC(C)C(=O)NCCO/N=C1\C[C@H]2[C@](C)(C(=O)O)CCC[C@]2(C)c2cc(Br)c(C(C)C)cc21,–,–,–,–,–,inactive
5.69 to 7.58 µM,CC(C)c1cc2c(cc1Br)[C@@]1(C)CCC[C@@](C)(C(=O)O)[C@@H]1C/C2=N\OCCCNC(=O)c1c(F)c(F)c(F)c(F)c1F,–,–,–,–,–,inactive
5.88 to 7.84 µM,CC(C)c1cc2c(cc1Br)[C@@]1(C)CCC[C@@](C)(C(=O)O)[C@@H]1C/C2=N\OCCNC(=O)Cc1cccc(C(F)(F)F)c1,–,–,–,–,–,inactive
17.1 µM,CC(C)c1cc2c(cc1Br)[C@@]1(C)CCC[C@@](C)(C(=O)O)[C@@H]1C/C2=N\OCCCNC(=O)Cc1ccccc1,–,–,–,–,–,inactive
5.81 to 7.75 µM,CC(C)c1cc2c(cc1Br)[C@@]1(C)CCC[C@@](C)(C(=O)O)[C@@H]1C/C2=N\OCCNC(=O)c1c(F)c(F)c(F)c(F)c1F,–,–,–,–,–,inactive
12.5 to 16.7 µM,COc1ccc(C(=O)NCCCO/N=C2\C[C@H]3[C@](C)(C(=O)O)CCC[C@]3(C)c3cc(Br)c(C(C)C)cc32)cc1,–,–,–,–,–,inactive
7.67 µM,CC(C)c1cc2c(cc1Br)[C@@]1(C)CCC[C@@](C)(C(=O)O)[C@@H]1C/C2=N\OCCCNC(=O)Cc1ccccc1C(F)(F)F,–,–,–,–,–,inactive
> 89 µM,CC(C)c1cc2c(cc1Br)[C@@]1(C)CCC[C@@](C)(C(=O)O)[C@@H]1C/C2=N\OCCNC(=O)c1cccs1,–,–,–,–,–,inactive
> 41.1 µM,CC(C)c1cc2c(cc1Br)[C@@]1(C)CCC[C@@](C)(C(=O)O)[C@@H]1C/C2=N\OCCCNC(=O)c1cc2ccccc2[nH]1,–,–,–,–,–,inactive
8.78 µM,CC(C)c1cc2c(cc1Br)[C@@]1(C)CCC[C@@](C)(C(=O)O)[C@@H]1C/C2=N\OCCCNC(=O)c1ccccc1,–,–,–,–,–,inactive

MIC (Staphylococcus aureus [3]),SMILES,MIC (Staphylococcus aureus [1]),MIC (Staphylococcus aureus [2]),MIC (Staphylococcus aureus [4]),MIC (Staphylococcus aureus [5]),MIC (Staphylococcus aureus [6]),Activity (Escherichia coli)
21.9 µM,CC(C)c1cc2c(cc1Br)[C@@]1(C)CCC[C@@](C)(C(=O)O)[C@@H]1C/C2=N\OCCCNC(=O)c1ccccn1,–,–,–,–,–,inactive
5.02 to 8.02 µM,CC(C)c1cc2c(cc1Br)[C@@]1(C)CCC[C@@](C)(C(=O)O)[C@@H]1C/C2=N\OCCNC(=O)c1ccc(C(F)(F)F)cc1,–,–,–,–,–,inactive
13.1 to 17.4 µM,CC(C)c1cc2c(cc1Br)[C@@]1(C)CCC[C@@](C)(C(=O)O)[C@@H]1C/C2=N\OCCNC(=O)c1ccccc1F,–,–,–,–,–,inactive
56.2 to 75 µM,CC(C)c1cc2c(cc1Br)[C@@]1(C)CCC[C@@](C)(C(=O)O)[C@@H]1C/C2=N\OCCCNC(=O)C1CC1,–,–,–,–,–,inactive
7.84 µM,CC(C)c1cc2c(cc1Br)[C@@]1(C)CCC[C@@](C)(C(=O)O)[C@@H]1C/C2=N\OCCNC(=O)Cc1ccccc1C(F)(F)F,–,–,–,–,–,inactive
8.51 to 10.6 µM,CC(C)c1cc2c(cc1Br)[C@@]1(C)CCC[C@@](C)(C(=O)O)[C@@H]1C/C2=N\OCCCNC(=O)c1ccccc1F,–,–,–,–,–,inactive
> 89 µM,CC(C)c1cc2c(cc1Br)[C@@]1(C)CCC[C@@](C)(C(=O)O)[C@@H]1C/C2=N\OCCNC(=O)c1ccsc1,–,–,–,–,–,inactive
7.84 to 9.8 µM,CC(C)c1cc2c(cc1Br)[C@@]1(C)CCC[C@@](C)(C(=O)O)[C@@H]1C/C2=N\OCCCNC(=O)c1ccccc1C(F)(F)F,–,–,–,–,–,inactive
17.4 µM,CC(C)c1cc2c(cc1Br)[C@@]1(C)CCC[C@@](C)(C(=O)O)[C@@H]1C/C2=N\OCCCNC(=O)c1ccsc1,–,–,–,–,–,inactive
18 to 22.5 µM,CC(C)c1cc2c(cc1Br)[C@@]1(C)CCC[C@@](C)(C(=O)O)[C@@H]1C/C2=N\OCCNC(=O)c1ccccc1,–,–,–,–,–,inactive
> 111 µM,CC(C)c1cc2c(cc1Br)[C@@]1(C)CCC[C@@](C)(C(=O)O)[C@@H]1C/C2=N\OCCN,–,–,–,–,–,inactive
5.75 to 9.18 µM,CC(C)c1cc2c(cc1Br)[C@@]1(C)CCC[C@@](C)(C(=O)O)[C@@H]1C/C2=N\OCCNC(=O)c1ccc[nH]1,–,–,–,–,–,inactive
13 to 17.4 µM,Cc1ccc(C(=O)NCCO/N=C2\C[C@H]3[C@](C)(C(=O)O)CCC[C@]3(C)c3cc(Br)c(C(C)C)cc32)s1,–,–,–,–,–,inactive
17.6 µM,CC(C)c1cc2c(cc1Br)[C@@]1(C)CCC[C@@](C)(C(=O)O)[C@@H]1C/C2=N\OCCNC(=O)Cc1ccccc1,–,–,–,–,–,inactive
41.6 to 66.6 µM,CC(C)c1ccc2c(c1)CC[C@H]1[C@](C)(C(=O)O)CCC[C@]21C [DEHYDROABIETIC ACID],–,–,–,–,–,inactive
6.36 to 8.48 µM,Cc1ccc(C(=O)NCCCO/N=C2\C[C@H]3[C@](C)(C(=O)O)CCC[C@]3(C)c3cc(Br)c(C(C)C)cc32)s1,–,–,–,–,–,inactive
10 to 20.1 µM,CC(C)c1cc2c(cc1Br)[C@@]1(C)CCC[C@@](C)(C(=O)O)[C@@H]1C/C2=N\OCCNC(=O)c1ccccc1C(F)(F)F,–,–,–,–,–,inactive
> 86.9 µM,CC(C)c1cc2c(cc1Br)[C@@]1(C)CCC[C@@](C)(C(=O)O)[C@@H]1C/C2=N\OCCCNC(=O)c1cccs1,–,–,–,–,–,inactive
4.28 to 6.42 µM,CCc1ccc(C(=O)NCCO/N=C2\C[C@H]3[C@](C)(C(=O)O)CCC[C@]3(C)c3cc(Br)c(C(C)C)cc32)cc1,–,–,–,–,–,inactive
5.86 to 7.81 µM,CC(C)c1cc2c(cc1Br)[C@@]1(C)CCC[C@@](C)(C(=O)O)[C@@H]1C/C2=N\OCCNC(=O)c1cc(Br)cs1,–,–,–,–,–,inactive

SMILES,MIC (Staphylococcus aureus [3]),MIC (Staphylococcus aureus [1]),MIC (Staphylococcus aureus [2]),MIC (Staphylococcus aureus [4]),MIC (Staphylococcus aureus [5]),MIC (Staphylococcus aureus [6]),Activity (Escherichia coli)
CN(C)[C@@H]1C(O)=C(C(N)=O)C(=O)[C@@]2(O)C(O)=C3C(=O)c4c(O)cccc4[C@@](C)(O)[C@H]3C[C@@H]12 [TETRACYCLINE],< 2.16 µM,< 7.04 µM,< 7.04 µM,< 7.04 µM,> 56.2 µM,< 7.04 µM,–
CC(C)c1cc2c(cc1Br)[C@@]1(C)CCC[C@@](C)(C(=O)O)[C@@H]1C/C2=N\OCCCNC(=O)c1ccc(C(F)(F)F)cc1,1.96 to 3.92 µM,2.45 to 3.92 µM,4.91 µM,1.96 to 2.45 µM,9.8 to 19.6 µM,2.45 to 3.92 µM,inactive
CC(C)c1cc2c(cc1Br)[C@@]1(C)CCC[C@@](C)(C(=O)O)[C@@H]1C/C2=N\OCCCNC(=O)Cc1cccc(C(F)(F)F)c1,1.92 to 3.84 µM,2.39 to 3.84 µM,3.84 to 4.8 µM,1.92 to 2.39 µM,> 19.2 µM,2.39 to 3.84 µM,inactive
CC(C)c1cc2c(cc1Br)[C@@]1(C)CCC[C@@](C)(C(=O)O)[C@@H]1C/C2=N\OCCNC(=O)c1cc2ccccc2s1,2.04 to 4.09 µM,2.05 to 2.55 µM,2.55 to 4.09 µM,2.04 to 4.09 µM,4.09 to 5.12 µM,2.55 to 4.09 µM,inactive
CN[C@H](CC(C)C)C(=O)N[C@H]1C(=O)N[C@@H](CC(N)=O)C(=O)N[C@H]2C(=O)N[C@H]3C(=O)N[C@H](C(=O)N[C@H](C(=O)O)c4cc(O)cc(O)c4-c4cc3ccc4O)[C@H](O)c3ccc(c(Cl)c3)Oc3cc2cc(c3O[C@@H]2O[C@H](CO)[C@@H](O)[C@H](O)[C@H]2O[C@H]2C[C@](C)(N)[C@H](O)[C@H](C)O2)Oc2ccc(cc2Cl)[C@H]1O [VANCOMYCIN],< 1.73 µM,< 1.72 µM,0.86 to 1.72 µM,< 1.72 µM,1.72 to 3.45 µM,< 1.72 µM,–

# From ChEMBL document CHEMBL3997768, “The synthesis and antistaphylococcal activity of dehydroabietic acid derivatives: modifications at C12 and C7” (2017)
